Source: ChEMBL document CHEMBL1125898, “Synthesis and biological activity of 2'-deoxy-4'-thio pyrimidine nucleosides” (J Med Chem, 1991)

Assays:
CCRF-CEM = assay: The concentration required to inhibit cell growth to 50% of untreated controls in human T-cell leukemia CCRF-CEM cells; format: functional, cell-based
HEp-2 [1] = assay: The concentration required to produce a 50% inhibition of clone formation in human epidermoid carcinoma H-Ep-2 cells; format: functional, cell-based
L1210 [2] = assay: The concentration required to produce a 50% reduction in the rate of cell proliferation in murine leukemia L1210 cells; format: functional, cell-based; conditions: Mus musculus
HEp-2 [3] = assay: The concentration required to produce a 50% inhibition of clone formation in human epidermoid carcinoma H-Ep-2 cells; NA=no cytotoxicity at 160 uM; format: functional, cell-based
In short: (§1)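 Highest concentration tested was 160 μM. IC50 is the concentration giving a 50% inhibition of clone formation (H-Ep-2) or a 50% reduction in the rate of cell proliferation (L1210).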

L1210 [4] = assay: The concentration required to produce a 50% reduction in the rate of cell proliferation in murine leukemia L1210 cells; NA=no cytotoxicity at 160 uM; format: functional, cell-based, Mus musculus; in short: as §1

Row | SMILES | IC50 (CCRF-CEM) | IC50 (HEp-2 [1]) | IC50 (L1210 [2]) | IC50 (HEp-2 [3]) | IC50 (L1210 [4])
1 | Cc1cn([C@H]2C[C@H](O)[C@@H](CO)S2)c(=O)[nH]c1=O [4'-THIOTHYMIDINE] | 0.67 µM | 0.14 µM | 0.12 µM | – | –
2 | Nc1ccn(C2C[C@H](O)[C@@H](CO)S2)c(=O)n1 (stereo not given in full) | 3.5 µM | < 0.2 µM | 1 µM | – | –
3 | O=c1ccn([C@H]2C[C@H](O)[C@@H](CO)S2)c(=O)[nH]1 | 4 µM | 2.1 µM | 2.7 µM | – | –
4 | O=c1ccn(C2CC(O)C(CO)S2)c(=O)[nH]1 (stereo not given) | – | – | – | Not Active | Not Active
5 | Nc1ccn([C@H]2C[C@H](O)[C@@H](CO)S2)c(=O)n1 [4'-THIO-2'-DEOXYCYTIDINE] | – | < 0.2 µM | 1.2 µM | – | –
6 | Cc1cn([C@@H]2C[C@H](O)[C@@H](CO)S2)c(=O)[nH]c1=O | – | 25 µM | 66 µM | – | –
